# Screens from PubChem.
# TLR4 MyD88 comp: inhibitors of TLR4-MyD88 association in cells, primary screen, cell-based, HeLa CL3-4, BLA complementation, FRET ratio. Toll-like receptor 4 (Homo sapiens) + Myeloid differentiation primary response protein …. HeLa CL3-4 TLR4/MyD88 BLA complementation. inhibition, % at 8.4 µM. 200,000 tested, 0.18% active. AID 861, 2007; in the data active = inhibition above about 25%
# UPR XBP1 act: activators of adaptive XBP1 UPR arm, primary screen, cell-based, CHO-XBP1 luciferase reporter, luminescence, uHTS. IRE1-XBP1 UPR activation; percent of tunicamycin response, DMSO as zero. activation, % at 20 µM. 330,000 tested, 0.33% active. AID 463104, 2010;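 active = versus positive control, 20 µM dose yields 30% or more activation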
#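 Assay system: IRE1-XBP1 luciferase reporter CHO line. Input: 1000 cells/well. Buffer or medium: F12 with 10% serum. Doses: 20 µM, 1% DMSO. Times: overnight seeding at 37 °C, 6 h compound treatment at 37 °C. Technique: Steady-Glo luciferase glow luminescence, 10 min after reagent addition.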
# TLR9-MyD88 inh: inhibitors of TLR9-MyD88 association in cells, primary screen, cell-based, CHO, BLA complementation, fluorescence; CCF4 FRET ratio; inhibition, % at 4.98 µM; 340,000 tested, 0.21% active;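 active = inhibition above the mean over all tested compounds plus 3 SD, cut at about 21% in these data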
# CHOP inh: inhibitors of CHOP promoter induction, primary screen, cell-based, unfolded protein response, luciferase reporter | inhibition, % at 10 µM | CHO-K1 CHOP-promoter luciferase, tunicamycin-induced, 15-18 h | AID 2732, 2010 | 220,000 tested, 3.8% active;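 active = compounds that reduced the stress-induced luciferase reporter signal by more than about 70% of percent inhibition, limit read from the data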
# NOD2 RIPK2 PPI: NOD2-RIPK2 binding disruptors in cells, primary screen, fluorescence, CHO cells, BLA complementation; Receptor-interacting serine/threonine-protein kinase 2 (Homo sapiens), O43353; CCF4 ratio; inhibition, % at 4.98 µM; 360,000 tested, 0.38% active; AID 624267, 2012; in the data active = inhibition above about 21%
# UPR CHOP act: activators of apoptotic CHOP UPR arm, primary screen, cell-based, CHO-CHOP luciferase reporter, luminescence, uHTS | UPR activation; percent of tunicamycin response over DMSO baseline | activation, % at 10 µM | 330,000 tested, 0.34% active;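 active = at 10 µM dose, activation of 40% or more, normalized to positive control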
#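 Test system: CHO-CHOP cells, stable luciferase reporter of PERK-eIF2a-CHOP signalling | Quantity: 500 CHO-CHOP cells per well | Buffer or medium: F12 plus 10% serum | Compound dosing: 10 µM single point, 0.5% DMSO | Schedule: 6 h compound treatment, 37 °C | Signal: Luciferase luminescence | Control set: Tunicamycin high control, DMSO low control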
# CHOP inh conf: retest of CHOP induction inhibitors, confirmation, cell-based. shares compounds with CHOP inh. CHO-CHOP promoter luciferase reporter, tunicamycin-induced, luminescence. inhibition, % at 10 µM. 2,100 tested, 45% active. AID 504437, 2011;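 active = mean of three repeat readings of reporter signal inhibition above a set limit, cut at about 70% in these data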
# A number is an active result; - = inactive; . = no result shown. The full list was thinned out, with hits kept by preference.
SMILES,TLR4 MyD88 comp,UPR XBP1 act,TLR9-MyD88 inh,CHOP inh,NOD2 RIPK2 PPI,UPR CHOP act,CHOP inh conf
NC(N)=N/N=C/c1ccc(OCc2ccccc2Cl)cc1,-,-,-,97,-,-,-
COCCn1c(=NC(=O)c2ccco2)sc2cc(C(=O)OC)ccc21,-,-,-,-,-,-,.
COc1ccccc1CCNC(=O)c1cc(-c2ccncc2)nc2ccc(Br)cc12,-,.,-,104,-,.,-
CCC(C(=O)OCc1csc(CC(=O)Nc2ccccc2C)n1)c1ccccc1 (centres undefined),.,-,-,.,-,-,.
CCCn1cnc2scc(-c3ccc(C)cc3)c2c1=O,-,-,-,-,-,-,.
Cc1ccc(N2CC(=O)Nc3c(oc4nc(-c5ccccc5)cc(C)c34)C2=O)cc1,.,-,-,97,-,-,-
Clc1cccc(CNCCCSc2ncccn2)c1,.,-,-,.,-,-,.
CCOC(=O)c1c(C)nc2c(c(SC)nn2-c2ccccc2)c1N,-,-,-,-,-,-,.
CCCc1ccc(Oc2cn[nH]c2-c2ccc(O)c(C)c2O)cc1,-,-,-,104.8,-,-,-
COc1ccc2[nH]c3c(=O)n(/N=C/[C@H]4C(C)C=C(C)CC4C)c(=O)[nH]c3c2c1 (some centres undefined),-,-,-,109,-,-,-
Clc1ccc(/C=N/Nc2nnc(Cl)c3ccccc23)cc1,-,-,-,-,-,-,.
Cc1ccc(-n2nc(C)c3c2OC(N)=C(C#N)C3c2ccccc2F)cc1 (centres undefined),-,-,-,96,-,-,-
Cc1nn(-c2ccccc2)c(C)c1/C=N/n1c(-c2ccc(Cl)cc2)n[nH]c1=S,-,-,-,103,-,-,-
O=C1c2[nH]nc(-c3ccccc3O)c2C(c2cccc(Cl)c2)N1Cc1ccco1 (centres undefined),-,-,-,113,-,-,113
Cc1ccccc1N/N=C/c1sc(=O)n(Cc2cccc(C(=O)O)c2)c1Cl,.,-,-,-,-,-,.
Cc1cccc(C)c1NC(=O)C(c1ccnc2ccccc12)N1CCN(C)CC1 (centres undefined),.,.,.,.,-,.,.
COc1ccc(/C=C2/SC(=S)N(CCCC(=O)Nc3ccc(O)cc3)C2=O)cc1,.,-,-,98.6,-,-,118.5
Cc1csc(NC(=O)CSc2nnc(NC(=O)COc3ccccc3)s2)n1,-,-,-,101,-,-,-
C=CCOC(=O)C1=C(C)NC(SCC)=C(C#N)C1c1ccc(Cl)cc1 (centres undefined),-,-,-,102,-,-,-
CC(C)CCNCC1OCc2ccccc2CO1,-,-,-,-,-,-,.
CCCc1ccc(Oc2c(-c3ccc(O)c(C)c3O)n[nH]c2C)cc1,-,-,-,105.7,-,-,-
CSc1ccc(/C=N/n2c(Cc3ccc(Br)cc3)n[nH]c2=S)cc1,-,-,-,101,-,-,-
O=c1c2cc(Br)ccc2nc(-c2cccc(C(F)(F)F)c2)n1O,-,-,-,99,-,-,-
CS(=O)(=O)c1ccc(C(=O)OCC(=O)NC(=O)C2CCCCC2)cc1[N+](=O)[O-],-,-,-,97,-,-,-
Cc1ccc(CN2CCC2(C)C(=O)NC2CCc3ccccc32)cc1 (centres undefined),.,.,.,.,-,.,.
O=c1c(Cl)c(N/N=C/c2ccc(Cl)cc2)cnn1-c1ccccc1,-,-,-,101.6,-,-,-
O=C(COc1ccc(Br)cc1Cl)NC(=O)NC1CCCC1,.,-,-,.,-,-,.
